Screening data from PubChem BioAssay.
Shown is part of a subset that was picked to be rich in hits.
MPTP inh = inhibitors of mitochondrial permeability transition pore; isolated mouse mitochondria, Ca2+ swelling absorbance, 30 min; 360,000 compounds, 1.4% hits; AID 602449; inhibition, % at 10 µM;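 active = inhibition of 50% or more, scaled per plate between neutral and stimulator controls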;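 note: 0% = DMSO wells given calcium and 100% = 1 mM EGTA wells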
Lmaj promast = reduces viability of Leishmania major promastigotes; 200,000 compounds, 9% hits; resazurin fluorescence viability; inhibition, % at 10 µM; AID 1063; in the data active = inhibition above about 50%;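 note: promastigotes grown with compound for 44 hours at 28 °C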
T cruzi inh = T. cruzi replication inhibition. T. cruzi beta-gal in NIH3T3, luminescence, 90 h. inhibition, % (concentration not given with the values). 300,000 compounds, 1.4% hits. AID 1885;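 active = mean inhibition across valid replicates above about 55%, limit read from the data; inconclusive = mean below that limit but half or more replicates reach it; inactive = mean below it, under half of replicates reach it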;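 note: signal also drops with host cell toxicity which is not excluded here; 0% = plate median of DMSO wells and 100% = zero luminescence signal; higher percent means less beta-gal luminescence so fewer parasites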
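Material: NIH/3T3 host cells with β-galactosidase reporter T. cruzi; Input: 5,000 host fibroblasts per well; Medium: DMEM, 2% fetal bovine serum; Compound: 50 nL DMSO compound solution per well; Schedule: 3 h host attachment, then at least 90 h co-culture; Detection: luminescent β-galactosidase signal after 60 min lysis.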
Lipid droplet = modulators of hepatic lipid droplet formation | AML12 mouse hepatocytes, oleate lipid droplets, BODIPY imaging | inhibition, % at 6.5 µM | 240,000 compounds, 0.4% hits;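 active = lipid droplet intensity inhibited by at least 50%, with more than 500 cells counted; inconclusive = wells with under 300 cells, treated as cytotoxic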
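Test system: AML12 hepatocytes (mouse); reagent: oleate loading, 100 µM; dosing: one dose, 6.5 µM compound; incubation: overnight exposure; signal: fluorescence imaging, 20x objective, two fields per well; read-out basis: % inhibition of corrected integrated BODIPY droplet signal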
Redox H2O2 prof = compounds producing H2O2 with reducing agent – biochemical, NIH compound library profiling, artefact control for MLSCN library redox annotation, primary screen. AID 878. DTT-dependent redox cycling H2O2, phenol red/HRP absorbance; 100% = 100 µM peroxide control, 0% = buffer. activation, % at 10 µM. 200,000 compounds, 0.03% hits;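 active = activation of at least 50% relative to the plate's high and low controls in the primary single-dose screen; inactive = activation below 50%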;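 note: compound incubated with DTT at 0.8 mM final as the reducing agent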
L major 1uM = blocks Leishmania major promastigote growth at 1 uM, repeat screen. inhibition, % at 1 µM. 1,100 compounds, 13% hits. shares compounds with Lmaj promast. L. major promastigote growth, resazurin fluorescence, 48 h;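 active = inhibition above about 50% in both repeat tests, limit read from the data; inconclusive = one repeat under the set limit, the other over it; inactive = both repeats under the set limit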
The depositor's hits bear a star; ? = inconclusive; · = no result shown.

SMILES | MPTP inh | Lmaj promast | T cruzi inh | Lipid droplet | Redox H2O2 prof | L major 1uM
O=C(Nc1nnc(SCc2ccc(Cl)cc2)s1)c1ccco1 | -2 | -2 | -16 | · | 0 | ·
CCSc1nc(C)nc2sc(C)c(C)c12 | 1 | · | 0 | 7 | · | ·
Cc1ccc2cc(CN(CCN(C)C)C(=S)Nc3ccccc3)c(=O)[nH]c2c1C | -1 | 13 | 23 | -11 | 0 | ·
O=C(C1CCC(CNc2nc(=S)[nH]c3ccccc23)CC1)N1CCN(c2ccccn2)CC1 (stereo unspecified) | 4 | 99* | -26 | · | -1 | 39
COc1cccc(COc2ccccc2C2Nc3ccc(Br)cc3C(=O)N2NC(=O)c2ccncc2)c1 (stereo unspecified) | 0 | 100* | 32 | · | -4 | -20
CCc1ccc(CNc2ccc3c(c2)ncn3C)cc1 | 5 | 28 | 10 | · | 0 | ·
CCCNC(=O)OCCC12CC3CC(CC(C3)C1)C2 | 3 | 97* | 15 | -2 | 0 | -16
CCCN(CCC)c1nc2ccccc2n2c(C)nnc12 | 0 | 82* | 36 | 6 | -1 | -9
O=C(Cn1ccc([N+](=O)[O-])n1)Nc1nccs1 | 0 | 77* | 7 | 8 | -1 | -7
O=C(NCCc1ccc2c(c1)OCCO2)c1ccc(F)cc1 | 2 | -7 | -21 | -3 | 0 | ·
O=C(N/N=C/c1ccncc1)c1sc2ccccc2c1Cl | 1 | · | 3 | -1 | · | ·
O=C(O)CCC(=O)Nc1ccc(N2CCCCCC2)cc1 | 0 | 97* | -3 | -1 | 0 | 94*
c1cc2c(cc1C1CCCCC1)c1c3n2CCN=C3CCC1 | -8 | 101* | 71* | -4 | 1 | 15
COc1ccccc1CC(=O)N1CCCC(CCC(=O)NCc2ccccc2F)C1 (stereo unspecified) | 2 | · | 3 | 1 | · | ·
CCOC(=O)C1CCCN(CCc2ccccc2)C1 (stereo unspecified) | 0 | · | 1 | -1 | · | ·
CCN(CC(=O)NCc1ccc(Cl)cc1)C(=O)c1ccc(S(=O)(=O)N(C)C)cc1 | -2 | 0 | -2 | -4 | -1 | ·
O=C(Nc1ccc(F)c(Cl)c1)c1ccc2sc([C@H]3C[C@H](O)[C@@H](CO)O3)nc2c1 | 1 | · | · | · | · | ·
CCN(CC)CCOC(=O)C12CC3CC(CC(C3)C1)C2 | 0 | 97* | 3 | · | 2 | -5
Cc1c([N+](=O)[O-])nnn1-c1cc(Cl)cc(Cl)c1 | -1 | 50* | 63* | -10 | 0 | -3
COc1ccccc1-n1c(=O)[nH]c2c(C(N)=O)nc(C3CCCCC3)nc21 | 1 | 84* | 9 | · | -2 | 0
CCC(C)(C)NC(=O)C(c1cccc(OC)c1OC)N(CCOC)C(=O)CCC(=O)Nc1cc(C)on1 (stereo unspecified) | -1 | · | -6 | -15 | · | ·
Cc1ccc(S(=O)(=O)c2ccc(Oc3cccc(C)c3)cc2)cc1 | 3 | 74* | 19 | · | 2 | 85*
CSc1nsc2nc(=O)c(/C=C3\C=Nc4ccccc43)c(N)n12 | 8 | 13 | 0 | 1 | 3 | ·
NC(=O)CN(N=Nc1cccc([N+](=O)[O-])c1)c1cccc([N+](=O)[O-])c1 | 4 | 55* | -9 | 12 | -2 | 28
CCOC(=O)c1cnc2c(OC)cccc2c1Nc1ccc2c(c1)OCCO2 | -3 | 53* | 10 | -1 | 0 | 13
SMILES | MPTP inh | Lmaj promast | T cruzi inh | Lipid droplet | Redox H2O2 prof | L major 1uM
COC(=O)Cc1ccc(NC(=S)NCCO)cc1 | -1 | · | -6 | 15 | · | ·
O=C(NC1=NCCS1)c1cccc2ccccc12 | -1 | 2 | -13 | 7 | 0 | ·
CC12CCC(C(=O)Nc3nc4ccc(Br)cc4s3)(OC1=O)C2(C)C (stereo unspecified) | 6 | 24 | 16 | -1 | 0 | ·
CCOc1ccc(N(CC(=O)NC(C)(C)C)C(=O)CCC(=O)Nc2nccs2)cc1 | -1 | · | 7 | 4 | · | ·
CCCOC1CCCN(C(=O)c2ccc3oc(C(C)C)nc3c2)C1 (stereo unspecified) | 0 | · | -4 | 12 | · | ·
CCOC(=O)c1c(NC(=O)Cn2cnc([N+](=O)[O-])n2)sc(C)c1C | -2 | 52* | 72* | -5 | 0 | -4
CN(CC(=O)Nc1ccc(F)cc1)C(=O)CN1C(=O)NC2(CCCC2)C1=O | -1 | · | · | · | · | ·
CC12COC3(P(=O)(c4ccccc4)c4ccccc4)CC1CCC23CP(=O)(c1ccccc1)c1ccccc1 (stereo unspecified) | 4 | 62* | 25 | -7 | 2 | -7
COc1ccc(N(CC(=O)NCc2cccs2)S(=O)(=O)c2cccc(C)c2)cc1 | -3 | · | · | · | · | ·
COc1ccc(CCNS(=O)(=O)c2ccc(Br)cc2)cc1 | 2 | · | 4 | 6 | · | ·
C=CCc1c(C)nc(SC)nc1Nc1ccc(C)cc1 | 0 | 97* | 3 | -21 | 0 | 25
Cc1c(C(=O)Nc2ccc3c(c2)OCCO3)sc2ncnc(N3CCCCC3C)c12 (stereo unspecified) | 0 | · | 20 | -12 | · | ·
CC(C)C(=O)Nc1cccc(COc2cccc(CN(Cc3ccccc3)C(=O)OC(C)(C)C)c2)c1 | 2 | · | · | · | · | ·
Cc1ccc(S(=O)(=O)/N=C(\CCl)N2CCOCC2)cc1 | 0 | 87* | -14 | -19 | 1 | 49
Cc1ccc([C@@H]2C[C@H]3[C@@H](CN2S(=O)(=O)c2ccc(C)cc2)C(=O)C[C@@H](c2ccc(C)cc2)N3S(=O)(=O)c2ccc(Cl)cc2)cc1 | 0 | · | · | · | · | ·
O=[N+]([O-])c1ccc(-n2cnc3ccccc32)c([N+](=O)[O-])c1 | 0 | 100* | 71* | -5 | 1 | 22
CCS(=O)(=O)c1nnnn1-c1ccccc1S(C)(=O)=O | -2 | 54* | -8 | -4 | 1 | 0
COc1cc2cc(CCCOC(=O)CCCC(=O)O)oc(=O)c2cc1OC | -1 | · | · | · | · | ·
c1ccc(N2CCN(c3ccccc3)C2c2cccs2)cc1 | -5 | 94* | 13 | 12 | 2 | -6
Cc1ccc(C2=NNC(=O)C(c3ccc(Cl)cc3)C2)cc1 (stereo unspecified) | 0 | 70* | 2 | 3 | 0 | -20
Cc1cccc(-c2nnc3n2N=C(c2ccccc2)CS3)c1 | 9 | 20 | 6 | · | 2 | ·
CN1/C(=C\C(=O)COC(=O)C2COc3ccccc3O2)C(C)(C)c2ccccc21 (stereo unspecified) | 0 | 0 | 3 | · | 2 | ·
CC(=O)Nc1ccc(S(=O)(=O)NCCSCc2ccccc2Cl)cc1 | 11 | 68* | -18 | -9 | 0 | -8
O=C(N/N=C/c1ccc2c(c1)OCO2)c1cc(-c2ccncc2)nc2ccccc12 | 3 | 46 | -17 | -60 | 0 | ·
Cc1ccc(C(=O)C(C(=O)/C=C/c2ccccc2)=C2SCCCS2)cc1 | -2 | 100* | 59* | -28 | -1 | 20
COc1ccc(NC(=O)N(Cc2ccc(C)cc2)Cc2cccnc2)c(OC)c1 | 1 | 70* | 25 | · | 0 | -3
